This is one part of a sample in which hits are shown more often than they occur.
PostGolgi yeast – growth inhibition of a yeast mutant, post-Golgi transport screen. inhibition, % at 10 µM. post-Golgi transport phenotypic cell assay. hit rate 0.9% among 98,000;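 further: yeast cells grown in 1536-well plates; yeast grown about 18 h at 30C before absorbance read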
Yeast growth inh – yeast BB579 growth reduction in restrictive medium. AID 804. S. cerevisiae BB579 growth, OD615, 48 h. hit rate 0.51% among 140,000. inhibition, % at 10 µM;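 active means inhibition above a set limit, 3 SD over the mean compound inhibition, cut at about 44% in these data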
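Detection: OD615 turbidity measurement; Material: Saccharomyces cerevisiae DeaD strain BB579, replicative lifespan model yeast; Timing: 48 h exposure, 30 °C; Doses: single 10 µM dose; Medium: CSMM-D restrictive synthetic medium containing dextrose (glucose); Controls: amphotericin B at 10 µg/mL as positive control.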
Yeast lifespan up – yeast lifespan extension | S. cerevisiae growth with nicotinamide, OD615; deaD strain in restrictive glucose medium | inhibition of the nicotinamide effect, % at 10 µM | hit rate 0.68% among 130,000 | AID 775;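 active means inhibition above a set limit, placed 3 SD over the median of all compounds, cut at about 26% in these data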;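 further: 0% = nicotinamide-treated wells and 100% = cells grown without nicotinamide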
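System: DeaD-strain S. cerevisiae / Buffer or medium: CSMM-D, restrictive glucose (dextrose) synthetic minimal medium / Probe or stimulus: nicotinamide, 1.5 mM, co-present with compound / Compound: one concentration, 10 µM, DMSO 0.25% / Incubation: 48 h compound exposure at 30 °C, humidified / Technique: optical density (absorbance) at 615 nm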
PostGolgi ctrl – yeast control strain growth, post-Golgi counter-screen; efflux-deficient yeast background strain, growth absorbance A615, 16 h; AID 738; hit rate 5% among 98,000; inhibition, % at 10 µM
Active calls of the source: *. Unless noted, no stated cut-off is given here; in the data, active means inhibition above about 30%; inactive means the rest.

C=CCn1c(N)c(C(=O)NCC2CCCO2)sc1=S (configuration not stated) was read as PostGolgi yeast -3, Yeast growth inh -32, Yeast lifespan up -22 and PostGolgi ctrl 32*.
Screening O=C(Nc1ccccc1-c1ccccc1)c1ccc(NC(=O)c2ccco2)cc1 returned PostGolgi yeast 2, Yeast growth inh -41, Yeast lifespan up -6 and PostGolgi ctrl 16.
Screening Cc1cc(C)n(-c2nc(Nc3ccccc3C(F)(F)F)nc(-n3nc(C)cc3C)n2)n1 returned Yeast growth inh -49.
Screening O=C(CN1CCN(c2ncc(C(F)(F)F)cc2Cl)CC1)NCCNc1ncc(C(F)(F)F)cc1Cl returned PostGolgi yeast -2, Yeast growth inh 93*, Yeast lifespan up -25 and PostGolgi ctrl 85*.
`CCOC(=O)C1C(=O)C(C(C)=O)C(=O)CC1CC(C)SCC` (configuration not stated) gave PostGolgi yeast 5, Yeast growth inh -50, Yeast lifespan up 93* and PostGolgi ctrl -12.
`O=C(NC1CCCC1)C(c1ccsc1)N(C(=O)Cc1cccs1)c1cccc(F)c1` (configuration not stated) gave PostGolgi yeast -4, Yeast growth inh -81, Yeast lifespan up -6 and PostGolgi ctrl 0.
`COc1cc(Cl)c(C)cc1NC(=O)CSc1ccccc1` gave Yeast growth inh -34 and Yeast lifespan up -5.
For O=C(CN1C(=O)c2ccccc2S1(=O)=O)NCCSC1CCCCC1 the results were PostGolgi yeast -3, Yeast growth inh -4, Yeast lifespan up -9 and PostGolgi ctrl 0.
For COc1ccc(C)cc1NC(=O)CN1CCN(c2ccccc2F)CC1 the results were PostGolgi yeast 0, Yeast growth inh -36, Yeast lifespan up -6 and PostGolgi ctrl 38*.
Screening CO/N=C/c1cc([N+](=O)[O-])ccc1Sc1ccc(C)cc1 returned PostGolgi yeast 9, Yeast growth inh -6, Yeast lifespan up -7 and PostGolgi ctrl 2.
Cc1ccc(NC(=S)N2CCC(c3nc4ccccc4s3)CC2)cc1 was read as PostGolgi yeast 1, Yeast growth inh -43, Yeast lifespan up -10 and PostGolgi ctrl 10.
Screening CN1OC(c2ccccc2)=C(CO)C1c1ccccc1 (configuration not stated) returned Yeast growth inh -34 and Yeast lifespan up 51*.
For CCOC(=O)N1CCN(C(=O)Nc2cccc(Cl)c2)CC1 the results were PostGolgi yeast 4, Yeast growth inh -30, Yeast lifespan up -9 and PostGolgi ctrl -3.
Screening CCN(CC)C(=O)Cn1nc(-c2ccccc2O)nc1SCC(=O)Nc1ccc(OC)cc1 returned PostGolgi yeast 1, Yeast growth inh -16, Yeast lifespan up -3 and PostGolgi ctrl 8.
For CC(C)c1cc(Br)ccc1OCCCN1C(=O)NC(C)(C)C1=O the results were PostGolgi yeast -4, Yeast growth inh -3, Yeast lifespan up -5 and PostGolgi ctrl 38*.
`O=S(=O)(Nc1ccc2oc(-c3ccccc3)nc2c1)c1ccccc1` gave PostGolgi yeast 0, Yeast growth inh 2, Yeast lifespan up -29 and PostGolgi ctrl 33*.
Cc1ccc(-n2nc(C)c3cc(C(=O)O)sc32)cc1 was read as PostGolgi yeast 5, Yeast growth inh 18, Yeast lifespan up -14 and PostGolgi ctrl 2.
Screening COc1ccc(-c2nc(N)nc(C)c2Oc2ccccc2Br)c(O)c1 returned PostGolgi yeast 56*, Yeast growth inh -3, Yeast lifespan up -7 and PostGolgi ctrl 79*.
For COC(=O)c1cc(OC)c(OC)cc1NC(=S)Nc1cccc(C(C)=O)c1 the results were Yeast growth inh -20 and Yeast lifespan up 40*.
`CC(C)(C)c1ccc(C(=O)OCCNC(=O)c2c(Cl)nc3ccccn23)cc1` gave PostGolgi yeast -2, Yeast growth inh -62, Yeast lifespan up -18 and PostGolgi ctrl 37*.
For COc1ccc(N(CC(=O)NC2CCCC2)C(=O)c2ccc(N3CCCCC3)nc2)cc1 the results were PostGolgi yeast 5, Yeast growth inh -17, Yeast lifespan up -6 and PostGolgi ctrl -6.
`O=C(COc1ccccc1)N1CCN(C(=O)Cc2ccccc2)CC1` gave PostGolgi yeast 0, Yeast growth inh -9, Yeast lifespan up -8 and PostGolgi ctrl 8.
Screening CC(C)(C)C1CCC(=NNC(=O)c2ccccc2-n2cccc2)CC1 (configuration not stated) returned Yeast growth inh -31 and Yeast lifespan up -3.
Cc1ccccc1CS(=O)(=O)c1nnc([C@H](Cc2ccccc2)NC(=O)OC(C)(C)C)o1 was read as PostGolgi yeast 37*, Yeast growth inh -28, Yeast lifespan up -7 and PostGolgi ctrl 51*.
Screening CCC(C)[C@@H](NC(=O)OC(C)(C)C)c1nnc(S(=O)(=O)Cc2cccc(C)c2)o1 (some centres not stated) returned PostGolgi yeast 15, Yeast growth inh -31, Yeast lifespan up -3 and PostGolgi ctrl 52*.
NS(=O)(=O)c1ccc(N2N=C(c3ccccc3)CC2c2ccc(F)cc2)cc1 (configuration not stated) was read as PostGolgi yeast 14, Yeast growth inh -27, Yeast lifespan up 1 and PostGolgi ctrl 50*.
CC(=O)Oc1ccc2c(=O)c(N3C(=O)c4ccccc4C3=O)c(C)oc2c1 was read as Yeast growth inh -39 and Yeast lifespan up 28*.
`COc1ccc(C2C(C#N)=C(N)N3C(=C2C#N)Sc2ccccc23)cc1` (configuration not stated) gave PostGolgi yeast -8, Yeast growth inh -68, Yeast lifespan up -8 and PostGolgi ctrl 30*.
Screening CC1CCC2(CC1)NC(=S)N(c1ccccc1)N2 (configuration not stated) returned PostGolgi yeast 4, Yeast growth inh 69*, Yeast lifespan up -14 and PostGolgi ctrl 3.
For Nc1c2c(nc3ccn(-c4ccccc4)c(=O)c13)CCCCC2 the results were PostGolgi yeast 6, Yeast growth inh -12, Yeast lifespan up -10 and PostGolgi ctrl 4.
`OC(CNCCC1C=Nc2ccccc21)Cn1c2ccc(Cl)cc2c2cc(Cl)ccc21` (configuration not stated) gave Yeast growth inh 99* and Yeast lifespan up -12.
Oc1c(C(c2ccco2)N2CCN(C(c3ccccc3)c3ccccc3)CC2)sc2ncnn12 (configuration not stated) was read as PostGolgi yeast -2, Yeast growth inh -51, Yeast lifespan up -10 and PostGolgi ctrl 11.
`O=c1c2cccnc2[nH]c(=S)n1CCCN1CCN(c2ccc(F)cc2)CC1` gave PostGolgi yeast 14, Yeast growth inh -30, Yeast lifespan up -18 and PostGolgi ctrl 42*.
Screening O=C(NCc1ccccc1)c1ccc(CN2CCOCC2)cc1 returned PostGolgi yeast 5, Yeast growth inh -6, Yeast lifespan up -15 and PostGolgi ctrl 23.
`CC(C)CCNC(=O)c1nnc(Cc2ccc(Cl)cc2)o1` gave PostGolgi yeast -6, Yeast growth inh 19, Yeast lifespan up -9 and PostGolgi ctrl 3.
O=C1CCCC2=C1C(c1ccsc1)CC(=O)N2c1nnc(SCc2ccccc2)s1 (configuration not stated) was read as PostGolgi yeast 4, Yeast growth inh -17, Yeast lifespan up 6 and PostGolgi ctrl 37*.
For O=C(CS(=O)(=O)c1ccccc1)Nc1nc(-c2ccccc2)cs1 the results were PostGolgi yeast -8, Yeast growth inh -4, Yeast lifespan up -12 and PostGolgi ctrl 41*.
For COc1cc(C(=O)Nc2nc(-c3cccs3)cs2)cc(OC)c1OC the results were PostGolgi yeast 25, Yeast growth inh -43, Yeast lifespan up -20 and PostGolgi ctrl 48*.
Screening Nc1c(Nc2ccccc2)c2ccccc2oc1=O returned PostGolgi yeast -5, Yeast growth inh 48*, Yeast lifespan up -26 and PostGolgi ctrl 9.
